Assay results reported in ChEMBL document CHEMBL5038583, “Highly Potent and Selective Butyrylcholinesterase Inhibitors for Cognitive Improvement and Neuroprotection” (J Med Chem, 2021).
Activity calls are given as the source filed them. The rule behind the calls is not given here.

What was measured:
[1] = Cmax in overnight fasted Sprague-Dawley rat at 10 mg/kg, iv measured upto 1440 mins by LC/MS/MS analysis; type: ADME, organism-based; set-up: route intravenous, dose 10 mg/kg, time <=1440; conditions: in vivo, 24 h
How it was run: (§1)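 Male SD rats (180−220 g), n = 8 per route, fasted overnight with water available. Single 10 mg/kg dose p.o. or i.v. in DMSO/PEG400/saline (10:80:10). Retro-orbital blood taken into heparinized tubes at 1–1440 min. Plasma precipitated with methanol containing theophylline internal standard, then LC/MS/MS against a blank-plasma standard curve. Parameters from noncompartmental extravascular analysis; mean ± SD.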

[2] = Metabolic stability in human liver microsomes assessed as half life at 1 uM measured upto 45 mins in presence of NADPH by LC/MS/MS analysis; type: ADME, Microsome
How it was run: (§2)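 Human liver microsomes 0.5 mg/mL, compound 1 μM final, NADPH 2 mM, at 37 °C. Reactions stopped at 0, 5, 15, 30 and 45 min with acetonitrile containing imipramine internal standard. LC/MS/MS quantitation relative to 0 min; initial rates used for t1/2 and intrinsic clearance; ketanserin as assay control. Mean of two independent experiments.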

[3] = AUC (0 to infinity) in overnight fasted Sprague-Dawley rat at 10 mg/kg, po measured upto 1440 mins by LC/MS/MS analysis; type: ADME, organism-based; set-up: route oral, dose 10 mg/kg, time <=1440; conditions: in vivo; how it was run: as §1
SH-SY5Y = test: Cytotoxicity against human SH-SY5Y cells assessed as survival rate at 100 uM incubated for 24 hrs by MTT assay; type: functional
How it was run: (§3)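 Cells seeded at 1 × 10⁴/well in DMEM with 10% FBS and left overnight, then given compound (DMSO stock diluted in DMEM) for 24 h at 37 °C. MTT added for 4 h, formazan dissolved in DMSO, absorbance read at 492 nm. Viability taken as OD treated/OD DMEM × 100%; IC50 from three independent experiments, mean SD.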

Cholinesterase = Cholinesterase (Homo sapiens, UniProt P06276); test: Inhibition of human serum BChE using butyrylthiocholine iodide as substrate preincubated for 20 mins followed by substrate addition and measured after 2 mins by DTNB-reagent based Ellman's method
How it was run: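 hBChE at 0.015 units/mL with DTNB in phosphate buffer pH 8.0, preincubated 20 min at room temperature with at least six concentrations (10⁻⁴−10⁻⁹). Butyrylthiocholine iodide (0.075 M solution) added; A412 read after 2 min at 25 °C. IC50 from % activity vs log concentration; triplicates in at least three runs.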

[4] = Hepatotoxicity in ICR mouse assessed as morphological changes in liver at 1 g/kg, ig administered daily for 14 days analysed after 22 hrs post-administration by hematoxylin and eosin staining based analysis; type: toxicity, tissue-based; conditions: in vivo, po, 1000 mg/kg, 336 h, time 14 day
How it was run: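 Liver from male mice taken 22 h after compound or vehicle; hematoxylin−eosin staining, viewed at ×100.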

[5] = AUC (0 to t) in overnight fasted Sprague-Dawley rat at 10 mg/kg, po measured upto 1440 mins by LC/MS/MS analysis; type: ADME, organism-based; set-up: route oral, dose 10 mg/kg, time <=1440; conditions: in vivo; how it was run: as §1
[6] = Cmax in ICR mouse brain at 10 mg/kg, po measured upto 240 mins; type: ADME, organism-based; set-up: route oral, dose 10 mg/kg, time <=240
How it was run: (§4)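 ICR mice given 10 mg/kg orally in 5% DMSO/40% PEG400/55% saline (1 mg/mL). Blood (retro-orbital) and brain collected at 30, 60, 120 and 240 min. Brain homogenized in 2 volumes PBS, extracted with ethyl acetate, dried and reconstituted in mobile phase. Plasma processed as in the rat study; LC/MS/MS. Brain/plasma ratios from exposures, AUC(B) vs AUC(P).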

HepG2 = test: Cytotoxicity against human HepG2 cells assessed as reduction in cell viability incubated for 24 hrs by MTT assay; type: functional, cell-based; conditions: HepG2, 24 h; how it was run: as §3
[7] = Hepatotoxicity in ICR mouse assessed as change in alanine aminotransferase activity at 1 g/kg, ig administered daily for 14 days measured upto 36 hrs post-administration; type: toxicity; conditions: in vivo, po, 1000 mg/kg, 336 h, time 14 day
How it was run: (§5)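 Heparinized serum from ICR mice taken at 8, 22 and 36 h after oral compound or saline control; AST and ALT activities measured.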

[8] = Ratio of Cmax in brain to plasma of ICR mouse at 10 mg/kg, po measured upto 240 mins; type: ADME, organism-based; how it was run: as §4
[9] = Metabolic stability in human liver microsomes assessed as intrinsic clearance at 1 uM measured upto 45 mins in presence of NADPH by LC/MS/MS analysis; type: ADME, Microsome; conditions: read-out: CLH; how it was run: as §2
[10] = Ratio of drug concentration in brain to plasma of ICR mouse at 10 mg/kg, po measured after 1 hrs; type: ADME, organism-based; how it was run: as §4
[11] = AUC (0 to t) in overnight fasted Sprague-Dawley rat at 10 mg/kg, iv measured upto 1440 mins by LC/MS/MS analysis; type: ADME, organism-based; set-up: route intravenous, dose 10 mg/kg, time <=1440; conditions: in vivo, 24 h; how it was run: as §1
[12] = Cmax in ICR mouse plasma at 10 mg/kg, po measured upto 240 mins; type: ADME, organism-based; set-up: route oral, dose 10 mg/kg, time <=240; how it was run: as §4
[13] = Acute toxicity in ICR mouse assessed as abnormal behaviour at 1 g/kg, ig administered […]; conditions: in vivo, po, 1000 mg/kg
How it was run: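 Single dose of 1 g/kg given intragastrically on day 1 to overnight-fasted mice (15−18 g), suspended in 5% DMSO, 40% PEG 400, 55% saline. Male and female groups (n = 9), with vehicle controls. Death, daily behaviour and body mass followed over the next 2 weeks.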

[14] = Ratio of drug concentration in brain to plasma of ICR mouse at 10 mg/kg, po measured after 4 hrs; type: ADME, organism-based; how it was run: as §4
Mus musculus [15] = test: Antialzheimer activity in scopolamine-induced ICR mouse model of cognitive impairment assessed as reduction in escape latency at 30 mg/kg, ig administered for 10 consecutive days by Morris water maze test; type: functional, organism-based
How it was run: (§6)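 Male ICR mice (8−10 weeks, 18−20 g), n = 8 per group. Compound at 15 or 30 mg/kg intragastric in DMSO/saline (10:90), given 30 min before scopolamine 3 mg/kg i.p., for 10 consecutive days; tacrine 15 mg/kg as reference. Morris water maze: 5 days of training, probe trial on day 6 with platform removed. Escape latency and trajectory recorded; mean ± SD.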

[16] = Tmax in overnight fasted Sprague-Dawley rat at 10 mg/kg, iv measured upto 1440 mins by LC/MS/MS analysis; type: ADME, organism-based; conditions: in vivo; how it was run: as §1
[17] = Ratio of drug concentration in brain to plasma of ICR mouse at 10 mg/kg, po measured after 0.5 hrs; type: ADME, organism-based; how it was run: as §4
Mus musculus [18] = test: Antialzheimer activity in ICR mouse assessed as reduction in scopolamine-induced cognitive impairment at 30 mg/kg, ig administered for 10 consecutive days by Morris water maze test; type: functional, organism-based; conditions: time 10.0 day; how it was run: as §6
[19] = Hepatotoxicity in ICR mouse assessed as change in aspartate aminotransferase activity at 1 g/kg, ig administered daily for 14 days measured upto 36 hrs post-administration; type: toxicity; conditions: in vivo, po, 1000 mg/kg, 336 h, time 14 day; how it was run: as §5
[20] = AUC (0 to infinity) in overnight fasted Sprague-Dawley rat at 10 mg/kg, iv measured upto 1440 mins by LC/MS/MS analysis; type: ADME, organism-based; set-up: route intravenous, dose 10 mg/kg, time <=1440; conditions: in vivo, 24 h; how it was run: as §1
[21] = Ratio of drug concentration in brain to plasma of ICR mouse at 10 mg/kg, po measured after 2 hrs; type: ADME, organism-based; how it was run: as §4
[22] = MRT (0 to infinity) in overnight fasted Sprague-Dawley rat at 10 mg/kg, iv measured upto 1440 mins by LC/MS/MS analysis; type: ADME, organism-based; conditions: in vivo; how it was run: as §1
L02 = test: Cytotoxicity against human L02 cells assessed as survival rate at 100 uM incubated for 24 hrs by MTT assay; type: functional; how it was run: as §3

Chain of Cholinesterase (P06276 whole entry): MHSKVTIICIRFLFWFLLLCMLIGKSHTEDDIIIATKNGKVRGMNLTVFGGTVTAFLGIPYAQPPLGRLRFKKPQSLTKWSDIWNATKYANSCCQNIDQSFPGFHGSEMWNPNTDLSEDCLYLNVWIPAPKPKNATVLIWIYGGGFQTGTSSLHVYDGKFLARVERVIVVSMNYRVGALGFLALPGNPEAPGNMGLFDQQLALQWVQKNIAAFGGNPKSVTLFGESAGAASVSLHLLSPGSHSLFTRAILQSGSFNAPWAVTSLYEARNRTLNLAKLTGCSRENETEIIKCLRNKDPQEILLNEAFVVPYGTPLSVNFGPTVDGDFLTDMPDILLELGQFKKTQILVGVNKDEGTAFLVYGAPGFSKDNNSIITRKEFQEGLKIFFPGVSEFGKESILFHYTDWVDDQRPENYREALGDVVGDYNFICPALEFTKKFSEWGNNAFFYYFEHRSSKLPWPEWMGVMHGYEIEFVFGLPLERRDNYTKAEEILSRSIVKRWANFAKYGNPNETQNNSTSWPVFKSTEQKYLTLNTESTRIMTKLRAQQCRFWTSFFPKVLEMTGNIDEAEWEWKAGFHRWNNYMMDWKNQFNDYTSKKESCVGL

## Nc1nonc1-c1nc2ccccc2n1CC(=O)Nc1cnc2ccccc2c1
[1]
  Cmax: 488.33 ng/mL
[2]
  half-life at 1 µM: 2.65 h
[3]
  AUC(0-inf): 662 ng·h/mL
SH-SY5Y
  Activity: 62.19%
Cholinesterase
  IC50: 0.016 µM
[4]
  Activity: Non-Toxic
[5]
  AUC(0-t) at 24 h: 628 ng·h/mL
[6]
  Cmax: 12.1 ng/mL
HepG2
  IC50: 84.3 µM
[7]
  Activity: Non-Toxic
[8]
  Kp at 4 h: 0.24
[9]
  CLint scaled at 1 µM: 10.9 mL/min/kg
[10]
  Kp at 1 h: 5.05
[11]
  AUCt: 859.64 ng·h/mL
[12]
  Cmax: 49.9 ng/mL
[13]
  Activity: Non-Toxic
[14]
  Kp at 4 h: 1.54
Mus musculus [15]
  Activity: Active
[16]
  Tmax: 1.02 min
[17]
  Kp at 0.5 h: 1.54
Mus musculus [18]
  Activity: Active
[19]
  Activity: Non-Toxic
[20]
  AUC: 1092.11 ng·h/mL
[21]
  Kp at 2 h: 2.43
[22]
  MRT inf: 14.1 h
L02
  Activity: 70.64%
